Experimental data as given in ChEMBL document CHEMBL1124147 (J Med Chem, 1988).

Tests used:
[1] = organism: Cavia porcellus; assay: Effective concentration of compound for the agonistic activity on guinea pig ileum; assay type: functional
Summary of the method: (§1)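 Isolated ileum preparation, with the agonist EC50 and the antagonist IC50 read from dose-response curves.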

[2] = organism: Cavia porcellus; assay: Compound was tested for the antagonistic activity on guinea pig ileum; assay type: functional; summary of the method: as §1
[3] = biological target: T1, Muscarinic acetylcholine receptor M2 (Rattus norvegicus, UniProt P10980); assay: Inhibition of [3H]quinuclidinyl benzilate binding to Muscarinic acetylcholine receptor M2 in rat brain membrane; assay type: cell membranes
T1 sequence (P10980 whole entry): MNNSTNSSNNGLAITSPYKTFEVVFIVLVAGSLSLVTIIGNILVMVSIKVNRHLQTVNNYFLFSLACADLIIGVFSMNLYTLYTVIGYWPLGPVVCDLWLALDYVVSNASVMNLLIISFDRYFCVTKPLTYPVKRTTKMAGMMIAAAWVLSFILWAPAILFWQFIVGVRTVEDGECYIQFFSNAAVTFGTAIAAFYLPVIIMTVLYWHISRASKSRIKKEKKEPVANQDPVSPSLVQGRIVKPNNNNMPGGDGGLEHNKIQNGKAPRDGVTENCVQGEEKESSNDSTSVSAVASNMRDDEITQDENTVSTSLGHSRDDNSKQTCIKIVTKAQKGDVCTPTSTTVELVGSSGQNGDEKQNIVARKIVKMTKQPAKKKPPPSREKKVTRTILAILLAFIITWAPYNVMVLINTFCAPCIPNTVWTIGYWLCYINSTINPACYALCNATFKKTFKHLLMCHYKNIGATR

[4] = biological target: T1, Muscarinic acetylcholine receptor M2; assay: Inhibition of [3H]quinuclidinyl benzilate binding to Muscarinic acetylcholine receptor M2 of rat heart
[5] = biological target: Muscarinic acetylcholine receptor; assay: Inhibition of [3H]oxotremorine-M binding to rat brain membrane Muscarinic acetylcholine receptor
[6] = biological target: T2, Muscarinic acetylcholine receptor M1 (Rattus norvegicus, UniProt P08482); assay: Inhibition of [3H]pirenzepine binding to rat brain membrane Muscarinic acetylcholine receptor M1
T2 sequence (P08482 whole entry): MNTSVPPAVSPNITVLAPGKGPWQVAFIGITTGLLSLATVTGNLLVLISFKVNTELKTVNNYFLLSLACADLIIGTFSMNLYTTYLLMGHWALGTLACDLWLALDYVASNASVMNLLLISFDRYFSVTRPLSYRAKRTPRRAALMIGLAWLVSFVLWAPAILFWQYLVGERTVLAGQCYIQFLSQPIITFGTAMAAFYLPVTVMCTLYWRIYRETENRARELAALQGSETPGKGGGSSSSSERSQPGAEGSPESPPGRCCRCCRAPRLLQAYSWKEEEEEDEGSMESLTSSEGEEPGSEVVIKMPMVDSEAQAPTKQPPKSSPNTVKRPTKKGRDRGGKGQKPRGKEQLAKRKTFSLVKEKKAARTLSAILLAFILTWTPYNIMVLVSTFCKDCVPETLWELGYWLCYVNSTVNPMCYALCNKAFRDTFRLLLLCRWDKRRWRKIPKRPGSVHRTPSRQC

[7] = (§2) Muscarinic agonist index (Ki in [3H]QNB / Ki in [3H]-OXO-M) was determined; assay type: functional
[8] = M-1 selectivity expressed as M-2/M-1 index (Ki in [3H]-QNB / Ki in [3H]PZ) was determined
Summary of the method: (§3)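 Ratio of Ki from [3H]QNB binding in rat heart to Ki from [3H]PZ binding in rat brain membranes. Ki = IC50/(1+[L]/Kd) in both. Heart assay: tissue homogenized with an ultraturrax, 4 mg tissue per assay, QNB Kd 9.1 ± 0.7 pM.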

[9] = organism: Cavia porcellus; assay: Compound was tested for the agonistic activity on guinea pig ileum; assay type: functional; summary of the method: as §1
[10] = as §2
[11] = M-1 selectivity expressed as M-2/M-1 index (Ki in [3H]QNB / Ki in [3H]-PZ) was determined; assay type: functional; summary of the method: as §3
[12] = biological target: T1, Muscarinic acetylcholine receptor M2; assay: Compound was tested for the inhibition of [3H]quinuclidinyl benzilate binding to Muscarinic acetylcholine receptor M2 in rat brain membrane; assay type: cell membranes

Row | SMILES | EC50 [1] | IC50 [2] | IC50 [3] | IC50 [4] | IC50 [5] | IC50 [6] | M-agonist index [7] | Ratio [8] | EC50 [9] | M-agonist index [10] | Ratio [11] | IC50 [12]
1 | COc1noc2c1CN(C)CC2 |  | > 0.2 µM | 38 µM | 16 µM | 0.028 µM | 6.4 µM |  |  | 0.83 µM | 220 | 0.31 | 
2 | Cn1oc2c(c1=O)CSCC2 | > 50 µM | > 50 µM | > 1000 µM | > 1000 µM | > 1000 µM | > 1000 µM |  |  |  |  |  | 
3 | Cn1oc2c(c1=O)C[S+](C)CC2.[I-] (configuration not stated) | 9.3 µM | > 6 µM | 110 µM | 10 µM | 0.22 µM | 30 µM | 81 | 0.04 |  |  |  | 
4 | CCOc1noc2c1C[S+](C)CC2.[I-] (configuration not stated) | > 50 µM | 15 µM |  | 4.9 µM | 0.23 µM | 0.53 µM | 3.3 | 1.2 |  |  |  | 4.6 µM
5 | COC(=O)C1=CCCN(C)C1 [ARECOLINE] | 0.15 µM | > 1 µM |  |  |  |  |  |  |  |  |  | 
6 | COc1noc2c1C[N+](C)(C)CC2.[I-] | 8.2 µM | > 3 µM | 74 µM | 9.5 µM | 0.043 µM | 2.8 µM | 279 | 0.42 |  |  |  | 
7 | COc1noc2c1CSCC2 | > 50 µM | > 50 µM | > 1000 µM | > 1000 µM | > 1000 µM | > 1000 µM |  |  |  |  |  | 

The next lines start with the values.

Row | EC50 [1] | IC50 [2] | IC50 [3] | IC50 [4] | IC50 [5] | IC50 [6] | M-agonist index [7] | Ratio [8] | EC50 [9] | M-agonist index [10] | Ratio [11] | IC50 [12] | SMILES
8 | 6.2 µM | > 3 µM | 4.8 µM | 1.8 µM | 0.039 µM | 0.43 µM | 20 | 0.53 |  |  |  |  | CC(C)Oc1noc2c1C[S+](C)CC2.[I-] (configuration not stated)
9 | 0.56 µM | > 0.2 µM | 2.6 µM | 0.44 µM | 0.0033 µM | 0.25 µM | 128 | 0.22 |  |  |  |  | C#CCOc1noc2c1C[S+](C)CC2.[I-] (configuration not stated)
10 |  |  | 34 µM | 2.5 µM | 0.0014 µM | 2.6 µM | 3930 | 0.12 |  |  |  |  | COC(=O)C1=CCC[S+](C)C1.[I-] (configuration not stated) [SULFOARECOLINE IODIDE]
11 | 0.84 µM | > 0.4 µM | 36 µM | 1.6 µM | 0.019 µM | 4.1 µM | 307 | 0.05 |  |  |  |  | COc1noc2c1C[S+](C)CC2.[I-] (configuration not stated)
12 |  |  | 22 µM | 3.9 µM | 0.0092 µM | 0.4 µM | 387 | 1.2 |  |  |  |  | CCOC(=O)C1=CCC[S+](C)C1.[Cl-] (configuration not stated)
